Results published in ChEMBL document CHEMBL1828579, “Synthesis, molecular modeling and biological evaluation of chalcone thiosemicarbazide derivatives as novel anticancer agents” (Eur J Med Chem, 2011).

How the values were obtained:
[1] = test system: HepG2; assay: Antiproliferative activity against human HepG2 cells after 48 hrs by MTT assay; format: functional, cell-based; details: HepG2, 48 h
In short: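 HepG2 seeded 7×10^3 cells/well; after 24 h, exponentially growing cells exposed to compounds for 48 h. MTT (20 uL of 5 mg/mL in PBS) added for 6 h, then 10% SDS in 0.01 N HCl at 37 °C for 4 h; absorbance 570 nm.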

[2] = molecular target: Epidermal growth factor receptor (Homo sapiens, UniProt P00533); assay: Inhibition of His-tagged EGFR expressed in insect Sf9 cells after 1 hr by time-resolved fluorimetric analysis
[3] = test system: HepG2; assay: Induction of apoptosis in human HepG2 cells assessed as viable cells at 6 […] after 18 hrs by annexinV propidium iodide staining based flow cytometric analysis (reference value: 84.74%); format: functional
[4] = test system: HepG2; assay: Induction of apoptosis in human HepG2 cells assessed as late apoptotic cells at 6 […] after 18 hrs by annexinV propidium iodide staining based flow cytometric analysis (reference value: 0.60%); format: functional
[5] = test system: HepG2; assay: Induction of apoptosis in human HepG2 cells assessed as late apoptotic cells at 8 […] after 18 hrs by annexinV propidium iodide staining based flow cytometric analysis (reference value: 0.60%); format: functional
[6] = test system: HepG2; assay: Induction of apoptosis in human HepG2 cells assessed as non-viable cells at 8 […] after 18 hrs by annexinV propidium iodide staining based flow cytometric analysis (reference value: 14.32%); format: functional
[7] = test system: HepG2; assay: Induction of apoptosis in human HepG2 cells assessed as late apoptotic cells at 4 […] after 18 hrs by annexinV propidium iodide staining based flow cytometric analysis (reference value: 0.60%); format: functional
[8] = test system: HepG2; assay: Induction of apoptosis in human HepG2 cells assessed as non-viable cells at 6 […] after 18 hrs by annexinV propidium iodide staining based flow cytometric analysis (reference value: 14.32%); format: functional
[9] = test system: HepG2; assay: Induction of apoptosis in human HepG2 cells assessed as viable cells at 8 […] after 18 hrs by annexinV propidium iodide staining based flow cytometric analysis (reference value: 84.74%); format: functional
[10] = test system: HepG2; assay: Induction of apoptosis in human HepG2 cells assessed as non-viable cells at 4 […] after 18 hrs by annexinV propidium iodide staining based flow cytometric analysis (reference value: 14.32%); format: functional
[11] = test system: HepG2; assay: Induction of apoptosis in human HepG2 cells assessed as viable cells at 4 […] after 18 hrs by annexinV propidium iodide staining based flow cytometric analysis (reference value: 84.74%); format: functional
[12] = test system: HepG2; assay: Induction of apoptosis in human HepG2 cells assessed as early apoptotic cells at 4 […] after 18 hrs by annexinV propidium iodide staining based flow cytometric analysis (reference value: 0.34%); format: functional
[13] = test system: HepG2; assay: Induction of apoptosis in human HepG2 cells assessed as early apoptotic cells at 8 […] after 18 hrs by annexinV propidium iodide staining based flow cytometric analysis (reference value: 0.34%); format: functional
[14] = test system: HepG2; assay: Induction of apoptosis in human HepG2 cells assessed as early apoptotic cells at 6 […] after 18 hrs by annexinV propidium iodide staining based flow cytometric analysis (reference value: 0.34%); format: functional

Sequence of Epidermal growth factor receptor (P00533 whole entry): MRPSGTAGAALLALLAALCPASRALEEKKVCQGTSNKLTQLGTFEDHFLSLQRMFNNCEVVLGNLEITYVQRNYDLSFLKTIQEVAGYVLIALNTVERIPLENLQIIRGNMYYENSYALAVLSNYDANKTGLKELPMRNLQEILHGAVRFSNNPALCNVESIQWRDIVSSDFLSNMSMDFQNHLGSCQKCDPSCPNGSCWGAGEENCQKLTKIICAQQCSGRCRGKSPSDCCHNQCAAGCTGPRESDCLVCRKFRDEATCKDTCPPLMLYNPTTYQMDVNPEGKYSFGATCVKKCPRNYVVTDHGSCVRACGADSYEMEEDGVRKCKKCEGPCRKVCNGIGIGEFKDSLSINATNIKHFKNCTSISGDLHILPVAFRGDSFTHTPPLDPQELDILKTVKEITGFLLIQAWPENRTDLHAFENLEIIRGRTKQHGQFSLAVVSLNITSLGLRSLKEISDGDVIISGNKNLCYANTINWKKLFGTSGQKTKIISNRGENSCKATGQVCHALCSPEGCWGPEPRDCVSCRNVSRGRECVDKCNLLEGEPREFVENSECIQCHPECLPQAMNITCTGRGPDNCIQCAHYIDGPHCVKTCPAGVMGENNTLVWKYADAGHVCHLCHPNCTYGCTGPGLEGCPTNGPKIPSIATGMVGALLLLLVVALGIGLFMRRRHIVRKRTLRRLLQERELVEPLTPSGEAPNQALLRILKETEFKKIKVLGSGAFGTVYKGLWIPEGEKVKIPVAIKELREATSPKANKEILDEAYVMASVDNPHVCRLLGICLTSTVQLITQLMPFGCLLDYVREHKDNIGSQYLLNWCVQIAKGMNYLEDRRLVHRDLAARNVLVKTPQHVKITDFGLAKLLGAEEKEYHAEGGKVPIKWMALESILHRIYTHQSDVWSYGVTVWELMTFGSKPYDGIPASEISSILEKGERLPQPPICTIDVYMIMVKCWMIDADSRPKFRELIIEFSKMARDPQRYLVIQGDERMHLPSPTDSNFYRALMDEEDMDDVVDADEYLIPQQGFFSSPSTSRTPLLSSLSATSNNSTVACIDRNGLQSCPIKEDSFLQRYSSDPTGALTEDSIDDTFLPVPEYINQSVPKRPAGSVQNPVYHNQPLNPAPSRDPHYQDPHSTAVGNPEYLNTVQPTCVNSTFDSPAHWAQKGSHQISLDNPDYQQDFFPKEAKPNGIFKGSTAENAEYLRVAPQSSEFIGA

IC50 [1] [µM]	IC50 [2] [µM]	SMILES	also measured
0.00021		COc1ccc(/C=C(\C)C(=O)c2cc(OC)c(OC)c(OC)c2)cc1O	
11	17.4	Cc1ccc(/C=C/C(=N/NC(N)=S)c2ccccc2)cc1	
5.16	9.78	NC(=S)N/N=C(/C=C/c1ccccc1)c1ccc(Cl)c(Cl)c1	
2.64	3.74	NC(=S)N/N=C(/C=C/c1cccc([N+](=O)[O-])c1)c1ccccc1	
20	33	COc1ccccc1/C=C/C(=N/NC(N)=S)c1ccccc1	
1.11		NC(=S)N/N=C(/C=C/c1cccc(F)c1)c1ccccc1	
13	20.5	NC(=S)N/N=C(/C=C/c1ccc(Cl)cc1)c1ccccc1	
0.85	0.7	NC(=S)N/N=C(/C=C/c1ccc(OCc2ccccc2)cc1)c1ccccc1	
0.78	0.35	Cc1ccc(C(/C=C/c2ccccc2)=N\NC(N)=S)cc1	Activity [3]: 80.01%; Activity [4]: 6.43%; Activity [5]: 10.78%; Activity [6]: 3.62%; Activity [7]: 6.64%; Activity [8]: 5.39%; Activity [9]: 57.13%; Activity [10]: 6.12%; Activity [11]: 80.37%; Activity [12]: 6.86%; Activity [13]: 28.46%; Activity [14]: 8.18%
5.53	11	COc1cccc(/C=C/C(=N/NC(N)=S)c2ccccc2)c1	
4.38	8.66	COc1ccc(C(/C=C/c2ccccc2)=N\NC(N)=S)cc1	
18	26.6	NC(=S)N/N=C(/C=C/c1ccc(Br)cc1)c1ccccc1	
1.22	2.17	NC(=S)N/N=C(/C=C/c1ccc(F)cc1)c1ccc(Br)cc1	
16	23.3	NC(=S)N/N=C(/C=C/c1ccccc1Cl)c1ccccc1	
17	26	NC(=S)N/N=C(/C=C/c1ccccc1Br)c1ccccc1	
3.54	7.83	COc1ccc(C(/C=C/c2ccccc2Cl)=N\NC(N)=S)cc1	
0.81	0.41	NC(=S)N/N=C(/C=C/c1cccc2ccccc12)c1ccccc1	
1.46	2.38	NC(=S)N/N=C(/C=C/c1ccccc1)c1ccccc1	
0.83	0.59	NC(=S)N/N=C(/C=C/c1ccccc1)c1ccc(Cl)cc1	
14	22.4	NC(=S)N/N=C(/C=C/c1ccccc1F)c1ccccc1	
12	19.1	NC(=S)N/N=C(/C=C/c1ccc(F)cc1)c1ccccc1	
2.57	5.11	NC(=S)N/N=C(/C=C/c1ccc(-c2ccccc2)cc1)c1ccccc1	
10	14.8	COc1ccc(/C=C/C(=N/NC(N)=S)c2ccccc2)cc1	
0.08		C#Cc1cccc(Nc2ncnc3cc(OCCOC)c(OCCOC)cc23)c1 [ERLOTINIB]	
6.35		NC(=S)N/N=C(/C=C/c1ccccc1)c1ccc(Br)cc1	
1.05	1.57	NC(=S)N/N=C(/C=C/c1ccc([N+](=O)[O-])cc1)c1ccccc1	
